Here are results for 83 variants from the RNAGym collection of RNA variant scans (doi:10.1126/science.aae0568).

Sequences and labels used below:
B1: tRNA (parent)
chain: GUUCCGUUGGCGUAAUGGUAACGCGUCUCCCUCCUAAGGAGAAGACUGCGGGUUCGAGUCCCGUACGGAACG

Variants at the floor of the assay were thinned out.

In this data set the parent is B1. The data set can be described thus: yeast fitness relative to wild type (ratio to wild type); higher = fitter; tRNA-Arg(CCU), competitive growth, 37 C, YPD. Put shortly:
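The tRNA-Arg(CCU) gene variants were made by chemical synthesis with a 3% per-site mutation rate at 69 sites and inserted at the native genomic locus of Saccharomyces cerevisiae. After pooling, the strains were competed in YPD at 37°C for 24 hours in six parallel replicates. Gene amplicons from the start population and each end population were read by 100-nucleotide paired-end sequencing, and Darwinian fitness relative to wild type was taken from genotype frequency changes. Genotypes needed ≥ 100 starting reads, and estimates < 0.5 were set to 0.5.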
With C5A C11U C46U G50C, the yeast fitness turned out to be 0.709.

In the case of C5A C24U C29U C30A A37C A65C, the yeast fitness worked out at 0.549.

For the variant C5A A21G C31G G56C U59A C60G C62G A70C, the yeast fitness was ≤ 0.5.

Take C5A C27A C46A C49A C55A: the yeast fitness was ≤ 0.5.

C5A A37U C49U: the yeast fitness was ≤ 0.5.

As to C5A A21C C30G C34U G38C C49U A70C, the yeast fitness was found to be 0.551.

As for C5A A40G C49U, the yeast fitness amounted to 0.548.

As to C5A A37C C55A G56C, the yeast fitness was ≤ 0.5.

With C5A A36G C46A, the yeast fitness was found to be 0.562.

Regarding C5A A45U A69U, the yeast fitness came to 0.801.

For C5A C24U A36C, the yeast fitness was ≤ 0.5.

On to C5A C24G A36C A70C, for which the yeast fitness was ≤ 0.5.

Consider C5A C11G A37U C49A, for which the yeast fitness is 0.515.

Consider C5A A40G A65G, for which the yeast fitness was found to be 0.605.

With C5A A40G, the yeast fitness was 0.713.

Consider C5A A40U G48C G63A, for which the yeast fitness was ≤ 0.5.

C5A C24G C62A: the yeast fitness was ≤ 0.5.

C5A C22U C27G C30G A57U: the yeast fitness was ≤ 0.5.

For the variant C5A C30G A43C, the yeast fitness is ≤ 0.5.

As for C5A C27U, the yeast fitness is 0.815.

C5A C24U G51A: the yeast fitness was ≤ 0.5.

C5A A40U G41C: the yeast fitness stood at 0.614.

In the case of C5A C22G C24G C31U A43U G48A A69U, the yeast fitness was 0.507.

In the case of C5A C11G C33A G38A C46G A70U, the yeast fitness was ≤ 0.5.

Turning to C5A C24U U35C C61A, the yeast fitness was ≤ 0.5.

Regarding C5A A21C C30G C34U G58C, the yeast fitness was ≤ 0.5.

Turning to C5A A65U, the yeast fitness came out at 0.723.

Consider C5A A37C A40C A45U A57C A70U, for which the yeast fitness was ≤ 0.5.

In the case of C5A A65C A70C, the yeast fitness was 0.675.

Take C5A C22G C49U A57C: the yeast fitness came out at 0.779.

As to C5A C27A U28G, the yeast fitness came to 0.617.

Regarding C5A C24U C29U C33U C34G A42U G58A, the yeast fitness is ≤ 0.5.

Take C5A A37C C49A: the yeast fitness is ≤ 0.5.

Regarding C5A C22G C27G A36U A40C G67A, the yeast fitness was ≤ 0.5.

For C5A C11U U13G C29G C33A C46A, the yeast fitness was determined as 0.575.

Take C5A A42U G67A: the yeast fitness is ≤ 0.5.

Regarding C5A A21U C55A C66U, the yeast fitness was ≤ 0.5.

With C5A A21C C27A, the yeast fitness is 0.568.

C5A C24U A36C C66U: the yeast fitness is ≤ 0.5.

For the variant C5A A21U C24U C27G, the yeast fitness is ≤ 0.5.

Consider C5A C22A G50C A69C, for which the yeast fitness was determined as 0.845.

Take C5A C11G A21U U28C: the yeast fitness was ≤ 0.5.

Consider C5A A42G C49G U54C G63C A70U, for which the yeast fitness was ≤ 0.5.

Turning to C5A A57G C66U, the yeast fitness is ≤ 0.5.

As to C5A C29A C34G, the yeast fitness was ≤ 0.5.

Regarding C5A C22A A40G, the yeast fitness is ≤ 0.5.

With C5A C22G C27G A36U A40C, the yeast fitness is ≤ 0.5.

For the variant C5A C24G U26A C29G U32A C49U, the yeast fitness was ≤ 0.5.

Regarding C5A C24U A43C G58A, the yeast fitness is ≤ 0.5.

For C5A C24U G25C C30G, the yeast fitness is ≤ 0.5.

In the case of C5A C24U, the yeast fitness was found to be 0.71.

For the variant C5A C24G, the yeast fitness was found to be 0.621.

As to C5A C11G G41C C66U, the yeast fitness is ≤ 0.5.

With C5A C27U G38A, the yeast fitness was 0.565.

C5A A21G C31G U53G: the yeast fitness is ≤ 0.5.

Take C5A C11U C31U C49G C61A: the yeast fitness was ≤ 0.5.

For C5A C27G C31G U59C, the yeast fitness is ≤ 0.5.

Take C5A C24G G56A C62A: the yeast fitness was ≤ 0.5.

For the variant C5A C22G U47C, the yeast fitness is ≤ 0.5.

Take C5A C11G A21U G44C A57U: the yeast fitness is ≤ 0.5.

With C5A C11G C27A C34U G39A, the yeast fitness is 0.683.

Take C5A C22U U53C U59G C61G C62U: the yeast fitness was ≤ 0.5.

On to C5A A21U A65G, for which the yeast fitness came to 0.636.

Take C5A C27U G39C C49U C55U: the yeast fitness was ≤ 0.5.

In the case of C5A C22G C29A A43U, the yeast fitness came to 0.574.

With C5A C22G A37C A40C, the yeast fitness worked out at 0.736.

Regarding C5A C22G C29G C31G C61A, the yeast fitness came out at 0.529.

C5A C11U U13C: the yeast fitness was found to be 0.57.

C5A C29A: the yeast fitness was 0.612.

For the variant C5A C22U C31G C60A, the yeast fitness was ≤ 0.5.

For the variant C5A C11U G18C U19A C27A C33A C61G A70G, the yeast fitness was ≤ 0.5.

Regarding C5A A43C A45U U53C, the yeast fitness was 0.615.

Turning to C5A A37C, the yeast fitness is 0.77.

Regarding C5A A21C A43U C46G G50U C61G, the yeast fitness was ≤ 0.5.

As to C5A A42U G58A, the yeast fitness worked out at 0.614.

As for C5A C27A C34G U59C, the yeast fitness came out at 0.539.

For C5A C24A U26G A43C A69U, the yeast fitness was ≤ 0.5.

For C5A C11A G17C A43U U59A, the yeast fitness was ≤ 0.5.

For C5A A57U C61G, the yeast fitness is ≤ 0.5.

As for C5A C11U C29U C31U A42C A69C, the yeast fitness is ≤ 0.5.

As to C5A C30A A36U G41C G51C, the yeast fitness is 0.65.

In the case of C5A C11U C31G, the yeast fitness was 0.558.

On to C5A A21U U32A G50A C60G, for which the yeast fitness is ≤ 0.5.
